Format in all cases: functional
Test [1] deals with Enterococcus sp. The experiment in a line: Antibacterial activity was determined against clinically isolated vancomycin-A resistant enterococci (VRE) strains (33 strains).
Test [2] has as its system Enterococcus sp. Kind of test: Antibacterial activity was determined against clinically isolated vancomycin-B resistant enterococci (VRE) strains (10 strains).
The subject of test [3] is Staphylococcus aureus. The experiment in a line: Antibacterial activity was determined against clinically isolated Levofloxacin-methicillin resistant Staphylococcus aureus (LVFX-r MRSA) strains (74 strains).
The test system of test [4] is Streptococcus pneumoniae. The experiment in a line: Antibacterial activity was determined against clinically isolated penicillin resistant Streptococcus pneumoniae (PRSP) strains (50 strains).
In the next test the test system is Escherichia coli. The experiment in a line: Antibacterial activity was determined against Escherichia coli NIHJ strain after incubation at 37 degrees C for 18 h.
Another test relates to Enterococcus faecalis. The experiment in a line: Antibacterial activity was determined against Enterococcus faecalis ATCC 19433 strain after incubation at 37 degrees C for 18 h. The following applies: ATCC 19433, 18 h.
The test system of a further test is Klebsiella pneumoniae. The experiment in a line: Antibacterial activity was determined against Klebsiella pneumoniae type II strain after incubation at 37 degrees C for 18 h.
Another test concerns Pseudomonas aeruginosa. Kind of test: Antibacterial activity was determined against Pseudomonas aeruginosa PAO1 strain after incubation at 37 degrees C for 18 h.
In test [5] the test system is Staphylococcus epidermidis. The experiment in a line: Antibacterial activity was determined against Staphylococcus epidermis 56500 strain after incubation at 37 degrees C for 18 h.
Test [6] deals with Staphylococcus aureus. The experiment in a line: Antibacterial activity was determined against Staphylococcus aureus FDA 209-P strain after incubation at 37 degrees C for 18 h.
The subject of a further test is Streptococcus pyogenes. Kind of test: Antibacterial activity was determined against Streptococcus pyogenes G-36 strain after incubation at 37 degrees C for 18 h.
The test system of test [7] is Streptococcus pneumoniae. Kind of test: Antibacterial activity was determined against Streptococcus pneumoniae J-24 strain after incubation at 37 degrees C for 18 h.
The test system of a further test is Streptococcus mitis. Kind of test: Antibacterial activity was determined against Streptococcus mitis IID685 strain after incubation at 37 degrees C for 18 h.
The test system of test [8] is Streptococcus pneumoniae. Kind of test: Antibacterial activity was determined against clinically isolated penicillin resistant Streptococcus pneumoniae (PRSP) strains (50 strains); Range= 1-4.
Test [9] concerns Enterococcus sp. Kind of test: Antibacterial activity was determined against clinically isolated vancomycin-A resistant Enterococci (VRE) strains (33 strains). The method in brief: (§1)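 Twofold broth microdilution in Mueller–Hinton broth, inoculum about 10^5 CFU per well. Plates incubated 18 h at 37 °C. MIC taken as the lowest concentration preventing visible growth. Organisms were clinical resistant Gram-positive isolates.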

Test [10] has as its system Enterococcus sp. The experiment in a line: Antibacterial activity was determined against clinically isolated vancomycin-B resistant Enterococci (VRE) strains (10 strains). The method in brief:
as §1

In brackets after ≈: the same amount, converted by molar mass. *1 amine or outer side, *2 acyl side, *3 side chain or, on linkers, in order; H or OH if unused. Where a SMILES comes first, the peptide text is derived from it. Bridges are numbered along the chain shown (N, C = ends). [ ]: non-standard residue; d: D form. The star is where a group is joined. X1 = O=C1C[C@@H](C(=O)[*:2])N([*:1])C[C@H]1CS[C@@H]1CN2CCC1CC2; NMePhe(4-NMe2) = CN[C@@H](Cc1ccc(N(C)C)cc1)C(=O)O; Picolinoyl(3-OH) = O=C(c1ncccc1O)*; Phg = N[C@H](C(=O)O)c1ccccc1; dAbu = CC[C@@H](N)C(=O)O

The source of these data is ChEMBL document CHEMBL1145781, “Synthesis and structure-activity relationships of 5-amino-6-fluoro-1-[(1R,2S)-2-fluorocyclopropan-1-yl]-8-methylquinolonecarboxylic acid antibacterials having fluorinated 7-[(3R)-3-(1-aminocyclopropan-1-yl)pyrrolidin-1-yl] substituents” (J Med Chem, 2003).

By MIC50 is commonly meant the lowest concentration that inhibits either 50% of growth or 50% of the strains tested, depending on the study. The low end stands for greater potency, the high end for weaker potency. The term MIC90 denotes an inhibitory concentration at the 90% level, which refers to growth in some studies and to a panel of isolates in others. High values mean lower susceptibility, low ones higher susceptibility. As a reminder, the MIC is the lowest concentration found to suppress growth. A higher MIC goes with a need for much substance.

`CC(=O)N[C@@H]1[C@H](Oc2c3cc4cc2Oc2ccc(cc2Cl)[C@@H](O[C@@H]2O[C@@H](CO)[C@@H](O)[C@H](O)[C@@H]2NC(C)=O)[C@@H]2NC(=O)[C@H](NC(=O)[C@@H]4NC(=O)[C@H]4NC(=O)[C@@H](Cc5ccc(c(Cl)c5)O3)NC(=O)[C@H](N)c3ccc(O)c(c3)Oc3cc(O)cc4c3)c3ccc(O)c(c3)-c3c(O[C@H]4O[C@H](CO)[C@@H](O)[C@@H](O)[C@@H]4O)cc(O)cc3[C@@H](C(=O)O)NC2=O)O[C@@H](CO)[C@@H](O)[C@@H]1O`: the MIC50 in the test on Enterococcus sp. [1] was 32 µg/mL (≈ 18.1 µM); in the test with Enterococcus sp. [2] it was 1 µg/mL (≈ 0.566 µM); with Staphylococcus aureus [3], 0.5 µg/mL (≈ 0.283 µM); in the test with Streptococcus pneumoniae [4] it was 0.25 µg/mL (≈ 0.141 µM). Also, the MIC90 was determined as 64 µg/mL (≈ 36.2 µM) against Enterococcus sp. [1], 2 µg/mL (≈ 1.13 µM) with Enterococcus sp. [2], 1 µg/mL (≈ 0.566 µM) in the test on Staphylococcus aureus [3] and 0.5 µg/mL (≈ 0.283 µM) with Streptococcus pneumoniae [4].
For the compound `CC(=O)NCC1CN(c2ccc(N3CCOCC3)c(F)c2)C(=O)O1` (single isomer, unassigned) [LINEZOLID], the MIC50 against Enterococcus sp. [1] stood at 2 µg/mL (≈ 5.93 µM); in the test on Enterococcus sp. [2] it was 2 µg/mL (≈ 5.93 µM); against Staphylococcus aureus [3] it was 2 µg/mL (≈ 5.93 µM); in the test on Streptococcus pneumoniae [4] it was 0.5 µg/mL (≈ 1.48 µM). Also, the MIC90 against Enterococcus sp. [1] is 2 µg/mL (≈ 5.93 µM); in the test with Enterococcus sp. [2] it was 2 µg/mL (≈ 5.93 µM); against Staphylococcus aureus [3], 2 µg/mL (≈ 5.93 µM); with Streptococcus pneumoniae [4], 0.5 µg/mL (≈ 1.48 µM).
For the compound `O=C(O)c1cn(C2CC2)c2cc(N3CCNCC3)c(F)cc2c1=O` [CIPROFLOXACIN], the MIC against Escherichia coli was at most 0.003 µg/mL; in the test with Enterococcus faecalis it was 0.78 µg/mL (≈ 2.35 µM); in the test on Klebsiella pneumoniae, 0.025 µg/mL (≈ 0.0754 µM); in the test with Pseudomonas aeruginosa it was 0.05 µg/mL (≈ 0.151 µM); in [5] it was 0.2 µg/mL (≈ 0.604 µM); with Staphylococcus aureus [6] it was 0.05 µg/mL (≈ 0.151 µM). For the same compound, the MIC against Streptococcus pyogenes was 1.56 µg/mL (≈ 4.71 µM); in the test on Streptococcus pneumoniae [7], 0.39 µg/mL (≈ 1.18 µM); in the test with Streptococcus mitis it was 0.78 µg/mL (≈ 2.35 µM).
Take `CN[C@H](CC(C)C)C(=O)N[C@H]1C(=O)N[C@@H](CC(N)=O)C(=O)N[C@H]2C(=O)N[C@H]3C(=O)N[C@H](C(=O)N[C@H](C(=O)O)c4cc(O)cc(O)c4-c4cc3ccc4O)[C@H](O)c3ccc(c(Cl)c3)Oc3cc2cc(c3O[C@@H]2O[C@H](CO)[C@@H](O)[C@H](O)[C@H]2O[C@H]2C[C@](C)(N)[C@H](O)[C@H](C)O2)Oc2ccc(cc2Cl)[C@H]1O` [VANCOMYCIN]: the MIC50 against Enterococcus sp. [1] is above 128 µg/mL; against Enterococcus sp. [2], above 128 µg/mL; in the test on Staphylococcus aureus [3], 1 µg/mL (≈ 0.69 µM); against Streptococcus pneumoniae [4], 0.5 µg/mL (≈ 0.345 µM). Moreover, the MIC90 is above 128 µg/mL against Enterococcus sp. [1], above 128 µg/mL against Enterococcus sp. [2], 2 µg/mL (≈ 1.38 µM) against Staphylococcus aureus [3] and 0.5 µg/mL (≈ 0.345 µM) against Streptococcus pneumoniae [4].
The compound `CC1(C)S[C@@H]2[C@H](NC(=O)Cc3ccccc3)C(=O)N2[C@H]1C(=O)O` [PENICILLIN G] registered a minimum inhibitory concentration (MIC) with Streptococcus pneumoniae [8] of 4 µg/mL (≈ 12 µM).
Turning to `CCN(CC)CCS(=O)(=O)[C@@H]1CCN2C(=O)c3coc(n3)CC(=O)C[C@H](O)/C=C(C)/C=C/CNC(=O)/C=C/[C@@H](C)[C@@H](C(C)C)OC(=O)[C@@H]12.CC[C@H]1NC(=O)[C@@H](NC(=O)c2ncccc2O)[C@@H](C)OC(=O)[C@H](c2ccccc2)NC(=O)[C@@H]2CC(=O)[C@H](CS[C@@H]3CN4CCC3CC4)CN2C(=O)[C@H](Cc2ccc(N(C)C)cc2)N(C)C(=O)[C@@H]2CCCN2C1=O` [QUINUPRISTIN/DALFOPRISTIN] ({Picolinoyl(3-OH)}-T[dAbu]P[NMePhe(4-NMe2)][X1][Phg]; ester 1-C), the MIC50 with Enterococcus sp. [1] was found to be 0.5 µg/mL; with Enterococcus sp. [2], 0.5 µg/mL; against Staphylococcus aureus [3] it was 0.5 µg/mL; against Streptococcus pneumoniae [4] it was 1 µg/mL. Moreover, the MIC90 against Enterococcus sp. [1] was 8 µg/mL; with Enterococcus sp. [2], 8 µg/mL; with Staphylococcus aureus [3] it was 0.5 µg/mL; in the test on Streptococcus pneumoniae [4], 1 µg/mL.
For `CO/N=C1\CN(c2nc3c(cc2F)c(=O)c(C(=O)O)cn3C2CC2)CC1CN` (stereo not given) [GEMIFLOXACIN], the MIC50 against Enterococcus sp. [9] amounted to 4 µg/mL (≈ 10.3 µM); with Enterococcus sp. [10] it was 1 µg/mL (≈ 2.57 µM); against Staphylococcus aureus [3], 2 µg/mL (≈ 5.14 µM); against Streptococcus pneumoniae [4], 0.03 µg/mL (≈ 0.077 µM). Besides, the MIC90 against Enterococcus sp. [9] worked out at 32 µg/mL (≈ 82.2 µM); in the test with Enterococcus sp. [10] it was 2 µg/mL (≈ 5.14 µM); in the test on Staphylococcus aureus [3], 32 µg/mL (≈ 82.2 µM); with Streptococcus pneumoniae [4], 0.06 µg/mL (≈ 0.154 µM).
